Where a chain is given by its changes, count along the chain named. Values joined by “and” are separate entries in the source; they are usually repeats but may differ in a detail not shown here. Equal entries are not always repeated. Where two headings read alike, the source gives them in different places.
Columns and labels:
[1] = biological target: T1, EAAC1 (Rattus norvegicus, UniProt P51907); assay: Whole-cell current recording of EAAC1WT expressed in HEK 293T cells; assay type: cell-based; conditions: for effect on anion current when applied alone: 100 μM applied alone, intracellular SCN−
T1 sequence (P51907 1-523): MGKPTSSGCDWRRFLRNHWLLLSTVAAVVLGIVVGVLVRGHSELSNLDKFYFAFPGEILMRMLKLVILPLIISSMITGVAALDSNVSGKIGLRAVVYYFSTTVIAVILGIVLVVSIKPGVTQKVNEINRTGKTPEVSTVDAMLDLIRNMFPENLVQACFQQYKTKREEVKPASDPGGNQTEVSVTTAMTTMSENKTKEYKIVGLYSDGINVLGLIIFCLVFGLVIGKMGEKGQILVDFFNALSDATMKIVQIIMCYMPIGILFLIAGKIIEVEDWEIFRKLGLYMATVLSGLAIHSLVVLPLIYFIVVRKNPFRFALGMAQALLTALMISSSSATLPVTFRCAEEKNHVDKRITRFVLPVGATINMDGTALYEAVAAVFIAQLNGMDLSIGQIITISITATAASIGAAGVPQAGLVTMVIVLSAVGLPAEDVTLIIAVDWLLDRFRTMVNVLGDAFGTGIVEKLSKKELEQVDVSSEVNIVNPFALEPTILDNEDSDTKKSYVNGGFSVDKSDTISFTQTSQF
Summary of the method: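 HEK 293T cells transfected with EAAC1 plasmid plus RFP DNA (JetPRIME) and used at least 24 h later; whole-cell patch clamp held at 0 mV. Ki came from test-compound dose-response curves of glutamate-induced anion current at 20, 50 and 100 μM L-glutamate (forward mode: 140 mM NaCl outside, 140 mM KSCN pipette). Reverse mode used KSCN outside with NaCl + 10 mM L-Glu in the pipette. Homoexchange used NaCl + 1 mM L-glutamate outside with NaSCN + 10 mM L-glutamate in the pipette.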

[2] = biological target: T1, EAAC1; assay: Pre-incubation / rapid solution exchange experiment; assay type: cell-based
Summary of the method: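 Transfected HEK 293T cells, whole-cell at 0 mV; bath 140 mM NaMES, pipette 140 mM KSCN. Test compound (3, 20 or 100 μM) applied 2 s by solution exchange, then rapid washout with simultaneous switch to 1 mM L-glutamate (~10 ms exchange resolution, ~100 mbar). Responses normalised to a 100 μM glutamate control, n = 3; observed rate constants taken as 1/τ.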

[3] = biological target: T1, EAAC1; assay: Laser-pulse photolysis of MNI-caged glutamate, pre-steady-state kinetics; assay type: cell-based
Summary of the method: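 HEK 293T cells co-transfected with EAAC1 and RFP plasmids, used ≥24 h later; whole-cell clamp at 0 mV. 1 mM MNI-caged L-glutamate pre-applied 4 s, then ~5 ns 355 nm pulse releasing ~60–100 μM glutamate; 160 ms at 50 kHz, ±10 μM test compound. Bath 140 mM NaMES; pipette 140 mM KMES (transport) or KSCN (anion). Exponential fits→decay rate constants.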

[4] = pKa of the 3-hydroxyl-Δ2-isoxazoline group; assay type: physicochemical; conditions: pH 7.3, based on its pKa
[5] = cited from earlier work
[6] = tested on: glutamate transporters in synaptosomes prepared from rat brains; conditions: (+)-HIP-B eutomer versus (−)-HIP-B; cited from earlier work
[7] = biological target: T2, EAAC1R446Q (Rattus norvegicus, UniProt P51907, R446Q); assay: Whole-cell current recording of EAAC1 with the R446Q mutation, exchange mode; assay type: cell-based; conditions: application of 1 mM L-glutamate or 0.2 mM TBOA; NaSCN pipette; 0 mV
T2 sequence (P51907 1-523 R446Q): T1 sequence (P51907 1-523) with R446Q

[8] = tested on: glutamate transport; conditions: cited from earlier work
[9] = physiological conditions; cited from earlier work

| SMILES | effect on anion current when applied alone ([1]; 0 mV) | transport current when applied alone ([1]; 100 μM, NaMES extracellular, KMES pipette, 0 mV) | alleviation of TBOA (1 μM) inhibition of leak anion current ([1]; any concentration tested, up to 70 μM, in the presence of 1 μM TBOA) | Ki ([1]; read-out: Ki value (range used for estimate), approximate value in discussion) [µM] | Ki ([1]; read-out: inhibition constant Ki, glutamate-induced anion current, forward transport mode, 20 μM glutamate, n = 3, 0 mV, KSCN pipette) [µM] | Ki ([1]; read-out: inhibition constant Ki, glutamate-induced anion current, forward transport mode, 100 μM glutamate, n = 3, 0 mV, KSCN pipette) [µM] | Ki ([1]; read-out: inhibition constant in the reverse transport mode, 20 μM glutamate, n = 3, reverse transport mode) [µM] | bimolecular rate constant for binding ([2]; estimated from Ki in the 20 μM range and dissociation on the 50 ms time scale) | time scale of binding at the relevant concentration range ([2]; estimated from bimolecular rate constant) [ms] | time for full reversal of inhibition ([2]; washout) [ms] | time scale of dissociation from binding site ([2]; washout experiment) | effect on peak of transient anion current ([3]; anion conducting mode) | effect on decay time constants τfast and τslow of transient transport current ([3]; forward transport mode) | fraction in neutral form [4] | pKa of the 3-hydroxyl-Δ2-isoxazoline group [5] | eudismic ratio, inhibition of [3H]D-aspartate uptake [6] | current induced in EAAC1R446Q [7] [pA] | apparent affinity for inhibition of glutamate transport [8] | neurotoxicity [9] | time constant for activation of anion current by glutamate ([2]; 1 mM glutamate, no inhibitor, limited by solution exchange) [ms] |
| --- | --- | --- | --- | --- | --- | --- | --- | --- | --- | --- | --- | --- | --- | --- | --- | --- | --- | --- | --- | --- |
| O=C(O)[C@H]1NC[C@@H]2C(O)=NO[C@@H]21 [(+)-HIP-B, (+)-(3aS,6S,6aS)-3-Hydroxy-4,5,6,6a-tetrahydro-3aH-pyrrolo[3,4-d]isoxazole-6-carboxylic acid] | did not induce or inhibit anion current | did not elicit transport current | unable to alleviate the TBOA effect | ~20 | 8.7 ± 1.5 | 9.2 ± 1.2 | 23.2 ± 2.5 | ~10^6 M^−1s^−1 | 20 to 50 | ≤ 500 | 50 to 60 ms and ~50 ms | inhibited strongly | virtually unaffected | less than 1% | 5.1 | 10 |  |  |  |  |
| N[C@H](C(=O)O)[C@H](OCc1ccccc1)C(=O)O (racemic) [TBOA, DL-threo-β-benzyloxyaspartic acid] | generated outward current |  |  |  |  |  |  |  |  |  |  |  |  |  |  |  | < 5 | sub-μM range | neurotoxic |  |
| N[C@@H](CCC(=O)O)C(=O)O [glutamate, L-glutamate, reference compound] |  |  |  |  |  |  |  |  |  |  |  |  |  |  |  |  | < 5 |  |  | 7 ± 2 |
